Results filed as inconclusive are left out.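 How the source made its calls, unless noted: active means growth inhibition above 25% in both replicates, a cutoff set 3 SD above the mean; inconclusive means above 25% in only one replicate; inactive means the rest.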
How the values were obtained:
[1] = OD615 S. cerevisiae growth inhibition, permissive medium, pilot counter-assay, permissive growth control for S. cerevisiae lifespan shortening project (AID 705); details: OD615, 24 h, at 10 µM, active compounds read high
Summary of the method: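 System: S. cerevisiae with engineered DeaD lifespan system / Measured by: absorbance (optical density) at 615 nm / Read-out: reduction in yeast growth (OD615) / Times: 4 h cell pre-growth, 24 h exposure at 30 °C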

[2] = Restrictive medium S. cerevisiae growth inhibition, OD615, pilot screen of yeast lifespan reduction project, restrictive growth control (AID 706;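 active means growth inhibition above a set limit, 3 SD over mean compound inhibition, in both replicates, cut at about 43% in these data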;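 further: modified DeaD lifespan yeast strain shifted to restrictive glucose medium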); details: OD615, 48 h, at 10 µM, active compounds read high
Summary of the method: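 System: Engineered S. cerevisiae DeaD strain | Buffer or medium: Glucose-based CSMM-D restrictive medium | Schedule: 4 h pre-incubation, 48 h exposure at 30 °C | Technique: Optical density at 615 nm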

[3] = viability gain of MRP-1-high H69AR cells under doxorubicin, pilot screen, MRP-1 activator project, CellTiter-Glo, duplicate (AID 807;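 active means viability increase at or above a cutoff of the median across tested compounds plus 3 SD, cut at about 8.5% in these data, passing the limit was not always enough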;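 further: compound pretreatment 18-22 h then 72 h combined with doxorubicin; 0% = doxorubicin alone and 100% = vehicle without doxorubicin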); details: H69AR viability with doxorubicin, CellTiter-Glo luminescence; at 10 µM; active compounds read high
[4] = growth suppression of beta-catenin knockout HCT116, pilot screen, human colon tumor cells (AID 823;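 active means cell viability at or below a set limit in both duplicate runs, the limit being the all-compound median minus 4 SD, cut at about 23% in these data, passing the limit was not always enough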;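 further: 0% = wells killed by 20 µM Hyamine and 100% = untreated DMSO cell wells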); details: CellTiter-Glo, 60 h, at 10 µM, active compounds read low
[5] = growth suppression of PTEN-deleted HCT116, pilot screen, cell-based, HCT116 clonal line, CellTiter-Glo (AID 824;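 active means viability at or below 27.92% in each of two runs, the all-compound median minus 4 SD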;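 further: 0% = 20 µM Hyamine control and 100% = vehicle cell control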); details: 60 h, at 10 µM, active compounds read low
[6] = inhibitors of the yeast RAM network, pilot screen, dse1pr::URA3 reporter, 5-FOA selection (AID 869;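 active means inhibition over a set limit, the all-compound mean plus 3 SD, in both replicate runs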;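 further: 0% = DMSO wells with no growth and 100% = 10 µM 1-NA-PP1 with full growth; RAM network block rescues cells from 5-FOA so hits raise OD615 growth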); details: S. cerevisiae dse1pr::URA3 5-FOA growth, OD615, 2 d; at 10 µM; active compounds read high; strain carries analog-sensitive mutant Cbk1 kinase
[7] = RAM signaling pathway blockade in yeast – S. cerevisiae, Pdr1DBD-CYC8 efflux-inhibited sensitized strain, primary screen (AID 1298;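 active means RAM network inhibition above 8.4% in each of two replicates, 3 SD over the compound average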;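 further: 0% = DMSO untreated cells without growth and 100% = 10 µM 1-NA-PP1 full growth; higher means more yeast growth rescued from 5-FOA killing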); details: S. cerevisiae cbk1-as DSE1-URA3 strain, 5-FOA growth OD615, 2 d; at 50 µM; active compounds read high

O=C(c1cc(-c2cccc(O)c2)on1)N1CCCCC1
inactive: growth inhibition [1] 0.145% | growth inhibition [2] 10.4% | viability increase [3] 0.08% | viability [4] 101% | viability [5] 103% | inhibition [6] -0.46% | RAM network inhibition [7] 4.74%

CCCS(=O)(=O)n1nc(-c2ccc(OC)cc2OC)cc1N
inactive: growth inhibition [1] -6.52% | growth inhibition [2] -22.5% | viability increase [3] -2.51% | viability [4] 101% | viability [5] 102% | inhibition [6] -0.255% | RAM network inhibition [7] 4.63%

CN1CCN(C(=O)C2CC(=O)N(c3ccc(F)c(Cl)c3)C2)CC1 (configuration not stated)
inactive: growth inhibition [1] -6.12% | growth inhibition [2] -6.44% | viability increase [3] -0.63% | viability [4] 96% | viability [5] 95.9% | inhibition [6] 2.12% | RAM network inhibition [7] 3.12%

CCOc1ccc(C(=O)Nc2cc(=O)n(C)c(=O)n2C)cc1
inactive: growth inhibition [1] -29.3% | growth inhibition [2] -26.3% | viability increase [3] -0.98% | viability [4] 101% | viability [5] 97.5% | inhibition [6] 1.9% | RAM network inhibition [7] 0.62%

CCOC(=O)c1oc2cc(O)ccc2c(=O)c1-c1ccccc1OC
inactive: growth inhibition [1] -11.6% | growth inhibition [2] -0.685% | viability increase [3] -1.98% | viability [4] 98.4% | viability [5] 92% | inhibition [6] -0.595% | RAM network inhibition [7] 5.56%

COc1ccc(-c2nnc(SCC(=O)NC3CCCCC3)o2)cc1OC
inactive: growth inhibition [1] -3.22% | growth inhibition [2] 1.43% | viability increase [3] -2.07% | viability [4] 98.5% | viability [5] 98.4% | inhibition [6] 1.34% | RAM network inhibition [7] 2.65%

Cc1cc(C)c(NC(=O)CSc2nnc(-c3ccncc3)n2Cc2ccco2)c(Cl)c1
inactive: growth inhibition [1] 6.26% | growth inhibition [2] 12.8% | viability increase [3] -0.79% | viability [4] 98% | viability [5] 93.1% | inhibition [6] 1.79% | RAM network inhibition [7] 6.08%

COC(=O)C1=C(C)n2cnnc2NC1c1ccc(Cl)cc1 (configuration not stated)
inactive: growth inhibition [1] 0.905% | growth inhibition [2] -4.44% | viability increase [3] 0.28% | viability [4] 104% | viability [5] 97.2% | inhibition [6] 1.27% | RAM network inhibition [7] -0.92%

O=C(CCSc1nc(-c2ccc3c(c2)OCO3)cc(C(F)(F)F)n1)NCc1ccco1
inactive: growth inhibition [1] -4.51% | growth inhibition [2] -2.02% | viability increase [3] -2.85% | viability [4] 74.8% | viability [5] 74.6% | inhibition [6] 2.63% | RAM network inhibition [7] 2.97%

CCC(NC(=O)c1ccccc1NC(=O)c1ccco1)C(=O)O (configuration not stated)
inactive: growth inhibition [1] -0.94% | growth inhibition [2] -12.6% | viability increase [3] -4.34% | viability [4] 109% | viability [5] 95.7% | inhibition [6] 0.27% | RAM network inhibition [7] 0.73%

O=C(CN(C1CCCCC1)S(=O)(=O)c1ccc(Cl)cc1)NCc1ccncc1
inactive: growth inhibition [1] -6.84% | growth inhibition [2] 3.38% | viability increase [3] -2.2% | viability [4] 79.8% | viability [5] 79.4% | inhibition [6] 1.56% | RAM network inhibition [7] 3.63%

COc1ccccc1-c1c(C)nn2c(N3CCN(c4ccccc4OC)CC3)cc(C)nc12
inactive: growth inhibition [1] -0.095% | growth inhibition [2] 6.77% | viability increase [3] -1.57% | viability [4] 60.7% | viability [5] 63.2% | inhibition [6] 0.775% | RAM network inhibition [7] 1.3%

COc1ccc(N2CCN(c3nc4c(c(=O)[nH]c(=O)n4C)n3Cc3ccccc3Cl)CC2)cc1
inactive: growth inhibition [1] 4.9% | growth inhibition [2] -2.96% | viability increase [3] -2.71% | viability [4] 84.6% | viability [5] 75.3% | inhibition [6] 2.07% | RAM network inhibition [7] -1.3%

c1ccc2c(c1)CCN(CCCNc1nc3ccccc3n3cnnc13)C2
inactive: growth inhibition [1] -9.84% | growth inhibition [2] -12.9% | viability increase [3] -4.17% | viability [4] 91.3% | viability [5] 97.1% | inhibition [6] 1.18% | RAM network inhibition [7] -1.09%

Cc1cc(C)nc(NS(=O)(=O)c2ccc(NC(=O)c3ccc4c(c3)OCO4)cc2)n1
inactive: growth inhibition [1] -6.52% | growth inhibition [2] -0.9% | viability increase [3] 5.22% | viability [4] 100% | viability [5] 95.9% | inhibition [6] 1.28% | RAM network inhibition [7] -0.21%

O=S(=O)(c1ccc(Cl)c(Cl)c1)N1CCc2nc3ccccc3n2CC1
inactive: growth inhibition [1] -5.17% | growth inhibition [2] 4.47% | viability increase [3] -1.28% | viability [4] 98.9% | viability [5] 102% | inhibition [6] 1.75% | RAM network inhibition [7] 6.73%

O=C(Nc1ccc(S(=O)(=O)N2CCCC2)cc1)C1COc2ccccc2O1 (configuration not stated)
inactive: growth inhibition [1] -10.9% | growth inhibition [2] -15.6% | viability increase [3] 0.84% | viability [4] 97.8% | viability [5] 83% | inhibition [6] 1.24% | RAM network inhibition [7] 5.44%

O=C(Nc1sc2c(c1C(=O)NCC1CCCO1)CCCC2)c1cccs1 (configuration not stated)
inactive: growth inhibition [1] -11.2% | growth inhibition [2] 5.31% | viability increase [3] -3.45% | viability [4] 85.9% | viability [5] 86.6% | inhibition [6] 1% | RAM network inhibition [7] 4.75%

O=C(C1CC1)N1CCc2cc(Br)cc(S(=O)(=O)NCCCN3CCCC3)c21
inactive: growth inhibition [1] -9.22% | growth inhibition [2] -4.36% | viability increase [3] -2.47% | viability [4] 87.6% | viability [5] 86.3% | inhibition [6] 0.08% | RAM network inhibition [7] 5.37%

Cc1ccc(S(=O)(=O)Cc2ccc(C(=O)N3CCN(c4ccccn4)CC3)o2)cc1
inactive: growth inhibition [1] -6.39% | growth inhibition [2] -3.59% | viability increase [3] -4.22% | viability [4] 87.1% | viability [5] 79.8% | inhibition [6] 1.25% | RAM network inhibition [7] 3.12%

O=C(Cn1nnc(-c2ccccc2F)n1)NCCc1ccccc1
inactive: growth inhibition [1] -13.3% | growth inhibition [2] -7.54% | viability increase [3] -0.89% | viability [4] 97.4% | viability [5] 94% | inhibition [6] 1.33% | RAM network inhibition [7] 0.36%

CCC(O)CNc1nc(SC)nc2sc3c(c12)CCN(C)C3 (configuration not stated)
inactive: growth inhibition [1] -7.7% | growth inhibition [2] -14.2% | viability increase [3] -3.74% | viability [4] 99.2% | viability [5] 91.2% | inhibition [6] 2.08% | RAM network inhibition [7] 0.46%

CC(=O)NC(CCS(C)(=O)=O)C(=O)Nc1cccc(Cl)c1Cl (configuration not stated)
inactive: growth inhibition [1] -2.35% | growth inhibition [2] -13.9% | viability increase [3] -4.63% | viability [4] 101% | viability [5] 97% | inhibition [6] 2.29% | RAM network inhibition [7] -0.83%

COc1ccc(NC(=O)Nc2cccc(C)n2)cc1
inactive: growth inhibition [1] 6.65% | growth inhibition [2] 21.5% | viability increase [3] -1.44% | viability [4] 100% | viability [5] 88.4% | inhibition [6] 0.5% | RAM network inhibition [7] 3.92%

Cc1ccc(-n2ncc3c(=O)[nH]c(SCC(=O)N4CCC(C)CC4)nc32)cc1C
inactive: growth inhibition [1] -0.265% | growth inhibition [2] -3.58% | viability increase [3] -5.08% | viability [4] 89% | viability [5] 85.3% | inhibition [6] 1.89% | RAM network inhibition [7] 2.86%

O=C(Nc1ccc(Br)cc1F)C1CCN(c2nnc(-n3cccc3)s2)CC1
inactive: growth inhibition [1] 2.32% | growth inhibition [2] -4.69% | viability increase [3] 0.53% | viability [4] 97.8% | viability [5] 99.8% | inhibition [6] 3.21% | RAM network inhibition [7] 0.36%

COc1cc2c(C(=O)NCc3ccccn3)cn(CC(C)C)c(=O)c2cc1OC
inactive: growth inhibition [1] -6.14% | growth inhibition [2] -28.3% | viability increase [3] -3.77% | viability [4] 104% | viability [5] 92.4% | inhibition [6] 1.55% | RAM network inhibition [7] 1.16%

Cc1noc(/C=C/N(C)C)c1S(=O)(=O)N1CCN(c2ccccc2)CC1
inactive: growth inhibition [1] -14.8% | growth inhibition [2] -3.67% | viability increase [3] -2.94% | viability [4] 95.9% | viability [5] 90.8% | inhibition [6] 2.37% | RAM network inhibition [7] 7.31%

COC(=O)C1=C(C)Nc2nc(-c3ccccc3)nn2C1c1ccc(C)o1 (configuration not stated)
inactive: growth inhibition [1] -4.19% | growth inhibition [2] 12.3% | viability increase [3] -4.23% | viability [4] 78.3% | viability [5] 76.1% | inhibition [6] 2.19% | RAM network inhibition [7] 1.2%

CCCCCSc1nc2c(c(=O)[nH]c(=O)n2C)n1CC
inactive: growth inhibition [1] -13.1% | growth inhibition [2] 1.94% | viability increase [3] -3.9% | viability [4] 88% | viability [5] 88% | inhibition [6] 1.18% | RAM network inhibition [7] -1.69%

COc1cc(C(=O)Nc2nnc(C)s2)cc(OC)c1OC
inactive: growth inhibition [1] -12.2% | growth inhibition [2] -5.23% | viability increase [3] -2% | viability [4] 95.2% | viability [5] 82.3% | inhibition [6] 2.54% | RAM network inhibition [7] 2.16%

O=C(NCCN1CCN(c2ccccc2F)CC1)C1CCCN(S(=O)(=O)c2cnc[nH]2)C1 (configuration not stated)
inactive: growth inhibition [1] 5.84% | growth inhibition [2] 3.21% | viability increase [3] -1.19% | viability [4] 104% | viability [5] 98% | inhibition [6] 2.38% | RAM network inhibition [7] 0.68%

Cc1cc(NC(=O)NC2(C(F)(F)F)Oc3ccc(Cl)cc3O2)no1 (configuration not stated)
inactive: growth inhibition [1] -3.33% | growth inhibition [2] -23% | viability increase [3] -5.78% | viability [4] 32.6% | viability [5] 42.5% | inhibition [6] 3.26% | RAM network inhibition [7] 7.87%

CC(Oc1ccc(Cl)cc1Cl)C(=O)NCCN1CCOCC1 (configuration not stated)
inactive: growth inhibition [1] -8.7% | growth inhibition [2] 4.87% | viability increase [3] -2.33% | viability [4] 100% | viability [5] 97.5% | inhibition [6] -0.29% | RAM network inhibition [7] 1.53%

COc1ccccc1-c1nc(-c2ccccn2)no1
inactive: growth inhibition [1] -10.5% | growth inhibition [2] -2.21% | viability increase [3] -5.99% | viability [4] 45.5% | viability [5] 39.7% | inhibition [6] 0.975% | RAM network inhibition [7] 0.42%

O=C(Cn1cnc2c(nnn2-c2ccccc2)c1=O)N1CCOCC1
inactive: growth inhibition [1] -5.42% | growth inhibition [2] -7.92% | viability increase [3] 0.78% | viability [4] 104% | viability [5] 104% | inhibition [6] -0.26% | RAM network inhibition [7] 0.26%
